According to ChEMBL document CHEMBL2331439 (J Med Chem, 2013):
pIC50: −log10 of the molar value.

Experiments:
[1] = target: Glycogen synthase kinase-3 beta (Homo sapiens) (UniProt P49841); test: Inhibition of recombinant GSK3B (unknown origin) at 5 uM by FRET-based Z'-LYTE assay
Summary of the method: (§1)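 Single-point panel screen at 5 μM in duplicate. ATP is at the apparent Km of each kinase, and the Z'-LYTE FRET peptide substrate is used. Each point has two control wells: a protease control for interference with development and a fluorescence control for interference with the FRET read-out. Values above 100% are treated as maximal inhibition and values below 0% as none.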

[2] = target: Proto-oncogene tyrosine-protein kinase receptor Ret (Homo sapiens) (UniProt P07949); test: Inhibition of recombinant RET (unknown origin) at 5 uM by FRET-based Z'-LYTE assay
Summary of the method: (§2)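 Z'-LYTE FRET peptide (coumarin/fluorescein) phosphorylation was followed by protease development. Wells included a protease control for interference with development and a fluorescence control for interference with the FRET read. Values above 100% or below 0% were treated as maximal or no inhibition.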

[3] = target: Rho-associated protein kinase 1 (Homo sapiens) (UniProt Q13464); test: Inhibition of recombinant ROCK1 (unknown origin) at 5 uM by FRET-based Z'-LYTE assay; summary of the method: as §2
[4] = target: Fibroblast growth factor receptor 1 (Homo sapiens) (UniProt P11362); test: Inhibition of recombinant FGFR1 (unknown origin) at 5 uM by FRET-based Z'-LYTE assay; summary of the method: as §1
[5] = target: Receptor-type tyrosine-protein kinase FLT3 (Homo sapiens) (UniProt P36888); test: Inhibition of recombinant FLT3 (unknown origin) at 5 uM by FRET-based Z'-LYTE assay; summary of the method: as §1
[6] = target: Ribosomal protein S6 kinase beta-1 (Homo sapiens, UniProt P23443); test: Inhibition of recombinant RPS6K1 (unknown origin) by FRET-based Z'-LYTE assay
[7] = target: Activin receptor type-1B (Homo sapiens) (UniProt P36896); test: Inhibition of recombinant ACVR1B (unknown origin) at 5 uM by FRET-based Z'-LYTE assay; summary of the method: as §1
[8] = target: Cyclin-dependent kinase 2/cyclin A (Homo sapiens) (UniProt P24941+P20248+P78396); test: Inhibition of recombinant CDK2/cyclin A (unknown origin) at 5 uM by FRET-based Z'-LYTE assay; type: protein-complex assay; summary of the method: as §1
[9] = target: Casein kinase II subunit alpha (Homo sapiens) (UniProt P68400); test: Inhibition of recombinant CSNK2A1 (unknown origin) at 5 uM by FRET-based Z'-LYTE assay; summary of the method: as §1
[10] = target: Inhibitor of nuclear factor kappa-B kinase subunit epsilon (Homo sapiens) (UniProt Q14164); test: Inhibition of recombinant IKBKE (unknown origin) at 5 uM by FRET-based Z'-LYTE assay; summary of the method: as §1
[11] = target: MAP kinase-activated protein kinase 2 (Homo sapiens, UniProt P49137); conditions: 5 uM
Chain of MAP kinase-activated protein kinase 2 (P49137 whole entry, looked up): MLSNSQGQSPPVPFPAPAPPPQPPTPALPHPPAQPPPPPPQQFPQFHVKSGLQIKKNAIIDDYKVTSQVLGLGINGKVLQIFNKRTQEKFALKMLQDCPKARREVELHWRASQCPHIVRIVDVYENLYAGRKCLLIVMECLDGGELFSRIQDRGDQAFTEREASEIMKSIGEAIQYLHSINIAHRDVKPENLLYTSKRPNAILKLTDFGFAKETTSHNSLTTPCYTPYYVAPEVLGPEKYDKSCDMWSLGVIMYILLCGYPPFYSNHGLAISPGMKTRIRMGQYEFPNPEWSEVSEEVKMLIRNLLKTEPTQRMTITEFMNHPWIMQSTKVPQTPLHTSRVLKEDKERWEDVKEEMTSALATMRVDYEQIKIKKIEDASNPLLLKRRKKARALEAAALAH

Chain of Receptor-type tyrosine-protein kinase FLT3 (Homo sapiens) (P36888 whole entry): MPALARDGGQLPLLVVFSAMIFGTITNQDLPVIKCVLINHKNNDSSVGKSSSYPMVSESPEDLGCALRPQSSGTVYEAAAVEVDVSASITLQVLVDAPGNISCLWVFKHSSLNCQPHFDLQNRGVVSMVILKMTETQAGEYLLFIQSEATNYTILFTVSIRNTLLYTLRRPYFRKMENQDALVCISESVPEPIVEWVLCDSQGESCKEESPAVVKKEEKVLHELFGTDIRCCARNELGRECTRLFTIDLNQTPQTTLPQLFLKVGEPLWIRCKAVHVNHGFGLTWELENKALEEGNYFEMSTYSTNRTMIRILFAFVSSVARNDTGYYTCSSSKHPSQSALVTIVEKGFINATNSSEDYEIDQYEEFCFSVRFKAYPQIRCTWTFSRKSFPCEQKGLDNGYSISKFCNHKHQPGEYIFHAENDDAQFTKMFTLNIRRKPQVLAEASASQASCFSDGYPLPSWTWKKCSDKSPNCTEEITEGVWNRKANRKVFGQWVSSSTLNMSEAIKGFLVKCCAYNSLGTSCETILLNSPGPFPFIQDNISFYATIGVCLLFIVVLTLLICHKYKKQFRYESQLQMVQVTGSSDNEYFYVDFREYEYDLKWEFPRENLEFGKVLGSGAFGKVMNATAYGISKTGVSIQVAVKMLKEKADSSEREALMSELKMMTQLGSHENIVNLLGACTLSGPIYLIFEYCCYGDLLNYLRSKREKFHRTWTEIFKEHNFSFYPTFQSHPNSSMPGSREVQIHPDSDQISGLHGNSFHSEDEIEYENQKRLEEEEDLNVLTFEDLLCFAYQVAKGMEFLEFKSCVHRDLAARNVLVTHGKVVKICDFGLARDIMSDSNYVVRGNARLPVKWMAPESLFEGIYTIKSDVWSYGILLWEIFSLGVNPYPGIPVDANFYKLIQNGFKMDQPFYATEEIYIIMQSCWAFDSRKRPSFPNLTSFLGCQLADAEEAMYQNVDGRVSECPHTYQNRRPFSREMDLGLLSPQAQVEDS
Chain of Casein kinase II subunit alpha (Homo sapiens) (P68400 whole entry, looked up): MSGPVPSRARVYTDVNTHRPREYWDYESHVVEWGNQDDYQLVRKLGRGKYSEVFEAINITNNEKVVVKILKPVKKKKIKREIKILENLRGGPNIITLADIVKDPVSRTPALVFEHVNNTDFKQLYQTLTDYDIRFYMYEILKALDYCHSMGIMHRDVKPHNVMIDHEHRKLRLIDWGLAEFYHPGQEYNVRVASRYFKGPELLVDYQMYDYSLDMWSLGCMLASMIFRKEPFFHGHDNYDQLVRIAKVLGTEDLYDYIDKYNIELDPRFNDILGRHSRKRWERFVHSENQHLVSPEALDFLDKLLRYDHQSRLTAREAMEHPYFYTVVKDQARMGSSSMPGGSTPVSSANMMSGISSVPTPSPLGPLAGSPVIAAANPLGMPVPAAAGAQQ
Chain of Inhibitor of nuclear factor kappa-B kinase subunit epsilon (Homo sapiens) (Q14164 whole entry): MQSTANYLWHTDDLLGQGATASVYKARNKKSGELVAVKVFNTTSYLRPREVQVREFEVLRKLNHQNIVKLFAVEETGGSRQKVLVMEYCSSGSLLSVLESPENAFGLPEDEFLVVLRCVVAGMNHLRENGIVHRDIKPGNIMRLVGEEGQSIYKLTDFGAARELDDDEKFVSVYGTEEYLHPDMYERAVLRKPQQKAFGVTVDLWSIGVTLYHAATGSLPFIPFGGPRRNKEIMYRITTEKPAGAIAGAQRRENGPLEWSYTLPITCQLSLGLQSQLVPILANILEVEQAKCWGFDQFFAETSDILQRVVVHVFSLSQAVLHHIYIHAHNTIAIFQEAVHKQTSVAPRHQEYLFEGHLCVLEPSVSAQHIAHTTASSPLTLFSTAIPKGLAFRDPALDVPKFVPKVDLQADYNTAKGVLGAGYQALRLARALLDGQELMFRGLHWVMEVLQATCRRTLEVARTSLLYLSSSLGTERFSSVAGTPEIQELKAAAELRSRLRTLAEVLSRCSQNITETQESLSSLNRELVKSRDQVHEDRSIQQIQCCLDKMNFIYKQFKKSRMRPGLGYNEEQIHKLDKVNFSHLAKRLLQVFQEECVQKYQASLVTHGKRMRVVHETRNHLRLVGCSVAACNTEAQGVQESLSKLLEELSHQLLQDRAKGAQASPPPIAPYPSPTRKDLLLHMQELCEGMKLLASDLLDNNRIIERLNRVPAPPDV
Chain of Ribosomal protein S6 kinase beta-1 (P23443 whole entry): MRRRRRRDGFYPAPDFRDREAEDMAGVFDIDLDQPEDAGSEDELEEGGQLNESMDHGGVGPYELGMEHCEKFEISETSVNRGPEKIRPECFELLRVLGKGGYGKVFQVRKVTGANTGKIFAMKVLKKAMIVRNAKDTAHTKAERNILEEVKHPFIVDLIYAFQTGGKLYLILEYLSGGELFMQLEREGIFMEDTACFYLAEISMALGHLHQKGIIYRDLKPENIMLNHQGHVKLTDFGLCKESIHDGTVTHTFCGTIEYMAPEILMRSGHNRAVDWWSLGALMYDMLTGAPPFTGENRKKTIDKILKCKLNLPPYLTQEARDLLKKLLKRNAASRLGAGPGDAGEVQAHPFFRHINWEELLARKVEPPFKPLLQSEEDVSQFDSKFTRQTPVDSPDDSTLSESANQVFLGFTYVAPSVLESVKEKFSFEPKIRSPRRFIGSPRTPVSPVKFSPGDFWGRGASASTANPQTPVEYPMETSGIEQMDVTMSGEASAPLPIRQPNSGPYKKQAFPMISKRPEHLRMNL
Chain of Activin receptor type-1B (Homo sapiens) (P36896 whole entry): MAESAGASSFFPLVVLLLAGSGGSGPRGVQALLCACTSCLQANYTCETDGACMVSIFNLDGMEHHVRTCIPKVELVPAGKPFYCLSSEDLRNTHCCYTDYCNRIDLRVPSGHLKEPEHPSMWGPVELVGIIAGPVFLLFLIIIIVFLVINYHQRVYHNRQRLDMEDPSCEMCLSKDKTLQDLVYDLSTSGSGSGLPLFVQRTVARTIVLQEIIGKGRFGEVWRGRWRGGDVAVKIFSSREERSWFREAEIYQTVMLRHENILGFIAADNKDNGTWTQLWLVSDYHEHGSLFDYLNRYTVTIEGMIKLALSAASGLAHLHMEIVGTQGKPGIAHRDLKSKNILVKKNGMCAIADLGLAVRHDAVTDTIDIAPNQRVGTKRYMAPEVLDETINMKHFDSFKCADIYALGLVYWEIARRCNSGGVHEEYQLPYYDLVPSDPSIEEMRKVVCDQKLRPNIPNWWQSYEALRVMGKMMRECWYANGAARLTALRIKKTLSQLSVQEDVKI
Chain of Rho-associated protein kinase 1 (Homo sapiens) (Q13464 2-1354 limits assumed): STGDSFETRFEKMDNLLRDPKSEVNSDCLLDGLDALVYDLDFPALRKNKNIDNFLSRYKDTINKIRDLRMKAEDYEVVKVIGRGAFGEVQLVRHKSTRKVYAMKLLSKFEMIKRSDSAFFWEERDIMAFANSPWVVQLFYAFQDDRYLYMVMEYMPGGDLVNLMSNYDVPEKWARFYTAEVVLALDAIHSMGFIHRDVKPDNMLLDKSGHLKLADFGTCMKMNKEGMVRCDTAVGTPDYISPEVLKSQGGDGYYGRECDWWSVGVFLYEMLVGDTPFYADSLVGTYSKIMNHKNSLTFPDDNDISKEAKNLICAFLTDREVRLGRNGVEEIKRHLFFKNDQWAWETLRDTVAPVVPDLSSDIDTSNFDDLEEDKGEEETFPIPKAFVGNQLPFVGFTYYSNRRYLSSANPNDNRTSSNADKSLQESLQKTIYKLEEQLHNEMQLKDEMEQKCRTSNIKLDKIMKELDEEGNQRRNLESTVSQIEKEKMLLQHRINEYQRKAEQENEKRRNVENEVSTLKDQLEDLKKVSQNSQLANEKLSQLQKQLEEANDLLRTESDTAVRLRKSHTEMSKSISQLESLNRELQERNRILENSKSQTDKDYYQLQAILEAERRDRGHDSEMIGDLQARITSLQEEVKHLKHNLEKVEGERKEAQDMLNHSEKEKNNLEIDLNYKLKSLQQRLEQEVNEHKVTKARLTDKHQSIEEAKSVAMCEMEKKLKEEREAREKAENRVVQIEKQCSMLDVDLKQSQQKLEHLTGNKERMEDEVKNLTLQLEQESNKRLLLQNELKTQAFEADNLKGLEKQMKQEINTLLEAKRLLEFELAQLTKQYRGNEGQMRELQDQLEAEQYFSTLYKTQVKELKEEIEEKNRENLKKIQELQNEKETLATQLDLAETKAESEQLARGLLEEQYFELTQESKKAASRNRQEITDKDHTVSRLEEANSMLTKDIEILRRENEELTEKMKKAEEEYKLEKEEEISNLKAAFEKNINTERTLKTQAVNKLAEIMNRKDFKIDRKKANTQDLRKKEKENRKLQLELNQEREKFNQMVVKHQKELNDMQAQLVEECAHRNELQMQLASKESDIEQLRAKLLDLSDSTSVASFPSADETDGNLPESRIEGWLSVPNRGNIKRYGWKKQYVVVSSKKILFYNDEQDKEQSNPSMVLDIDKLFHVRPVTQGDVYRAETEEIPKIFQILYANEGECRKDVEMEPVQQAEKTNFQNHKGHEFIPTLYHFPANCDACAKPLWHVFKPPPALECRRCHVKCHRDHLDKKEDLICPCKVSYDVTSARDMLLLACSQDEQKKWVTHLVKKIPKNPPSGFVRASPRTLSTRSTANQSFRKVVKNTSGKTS

- inhibition [1]: 17%
- inhibition [2]: 21%
- inhibition [3]: 58%
- inhibition [4]: 66%
- inhibition [5]: 69%
- pIC50 [6]: 5.85
- inhibition [7]: 1%
- inhibition [8]: 1%
- inhibition [9]: 5%
- inhibition [10]: 15%
- inhibition [11]: 85%
SMILES: O=C1/C(=C/c2ccccn2)CNC/C1=C\c1ccccn1
